In ChEMBL document CHEMBL1123836, “Synthesis and antiviral activity of 9-[4-hydroxy-3-(hydroxymethyl)but-1-yl]purines” (J Med Chem, 1987):

Assays:
Vero [1] = assay: Compound was tested for antiviral activity against Herpes Simplex virus Type-2(MS) in vero cells; format: functional, cell-based; conditions: Chlorocebus sabaeus
Procedure, shortened: (§1)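 Plaque reduction in Vero cell monolayers infected with about 50 PFU of HSV-1 or HSV-2. A concentration range of compound was included in an agarose overlay and kept present throughout. Plaques were counted 3 days post-infection. IC50 is the concentration giving a plaque count 50% of untreated controls. Stocks were 10 mg/mL in Me2SO, diluted in test medium.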

Vero [2] = assay: Compound was tested for antiviral activity against Herpes Simplex virus Type-1(HFEM) in vero cells; format: functional, cell-based; conditions: Chlorocebus sabaeus; procedure, shortened: as §1
MRC5 [3] = assay: compound was tested for antiviral activity against Herpes Simplex virus Type-1(18189) in human lung fibroblasts (MRC-5); format: functional
Procedure, shortened: (§2)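 Virus yield reduction in MRC-5 cells infected at a multiplicity of about 1 PFU/cell. A concentration range of compound was added in culture medium after virus adsorption and kept present throughout. Supernatants were harvested 24 h post-infection and titrated on Vero cells. IC90 is the concentration reducing infectious yield by 90% versus untreated controls.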

MRC5 [4] = assay: compound was tested for antiviral activity against Herpes Simplex virus Type-1(19407) in human lung fibroblasts (MRC-5); format: functional; procedure, shortened: as §2
MRC5 [5] = assay: compound was tested for antiviral activity against Herpes Simplex virus Type-1(20132) in human lung fibroblasts (MRC-5); format: functional; procedure, shortened: as §2
MRC5 [6] = assay: compound was tested for antiviral activity against Herpes Simplex virus Type-1(HFEM) in human lung fibroblasts (MRC-5); format: functional; procedure, shortened: as §2
MRC5 [7] = assay: compound was tested for antiviral activity against Herpes Simplex virus Type-2(17409) in human lung fibroblasts (MRC-5); format: functional; procedure, shortened: as §2
MRC5 [8] = assay: compound was tested for antiviral activity against Herpes Simplex virus Type-2(20605) in human lung fibroblasts (MRC-5); format: functional; procedure, shortened: as §2
MRC5 [9] = assay: compound was tested for antiviral activity against Herpes Simplex virus Type-2(21929) in human lung fibroblasts (MRC-5); format: functional; procedure, shortened: as §2
MRC5 [10] = assay: compound was tested for antiviral activity against Herpes Simplex virus Type-2(MS) in human lung fibroblasts (MRC-5); format: functional; procedure, shortened: as §2
MRC5 [11] = assay: Compound was tested for antiviral activity against Herpes Simplex virus Type-1(20132) in human lung fibroblasts (MRC-5); format: functional; procedure, shortened: as §2
MRC5 [12] = assay: Compound was tested for antiviral activity against Herpes Simplex virus Type-1(HFEM) in human lung fibroblasts (MRC-5); format: functional; procedure, shortened: as §2
MRC5 [13] = assay: Compound was tested for antiviral activity against Herpes Simplex virus Type-2(20605) in human lung fibroblasts (MRC-5); format: functional; procedure, shortened: as §2
MRC5 [14] = assay: Compound was tested for antiviral activity against Herpes Simplex virus Type-2(21929) in human lung fibroblasts (MRC-5); format: functional; procedure, shortened: as §2
MRC5 [15] = assay: Compound was tested for antiviral activity against Herpes Simplex virus Type-2(MS) in human lung fibroblasts (MRC-5); format: functional; procedure, shortened: as §2
MRC5 [16] = assay: Compound was tested for antiviral activity against Herpes Simplexin human lung fibroblasts (MRC-5)in vero cells; format: functional
MRC5 [17] = assay: Compound was tested for antiviral activity against Herpes Simplex virus Type-1(18189) in human lung fibroblasts (MRC-5); format: functional; procedure, shortened: as §2
MRC5 [18] = assay: Compound was tested for antiviral activity against Herpes Simplex virus Type-1(19407) in human lung fibroblasts (MRC-5); format: functional; procedure, shortened: as §2

| SMILES | IC50 (Vero [1]) [µM] | IC50 (Vero [2]) [µM] | also measured |
| --- | --- | --- | --- |
| COC(=O)CC(CO)CCn1cnc2c(O)nc(N)nc21 (configuration not stated) | 31 | 81 | – |
| Nc1nc(O)c2ncn(CCC(CO)CO)c2n1 [PENCICLOVIR] | 6.4 | 6.4 | IC90 (MRC5 [3]): 0.5 µM; IC90 (MRC5 [4]): 0.6 µM; IC90 (MRC5 [5]): 0.6 µM; IC90 (MRC5 [6]): 1.3 µM; IC90 (MRC5 [7]): 0.9 µM; IC90 (MRC5 [8]): 0.8 µM; IC90 (MRC5 [9]): 0.9 µM; IC90 (MRC5 [10]): 1.1 µM |
| COc1nc(N)nc2c1ncn2CCC(CO)CO | 236 | > 250 | – |
| Nc1nc(O)c2ncn(CCC(CC(=O)O)CC(=O)O)c2n1 | 10 | 5.8 | – |
| Nc1nc2c(ncn2COCCO)c(=O)[nH]1 [ACYCLOVIR] | 2.5 | 3.8 | IC90 (MRC5 [11]): 0.9 µM; IC90 (MRC5 [12]): 4.8 µM; IC90 (MRC5 [13]): 0.3 µM; IC90 (MRC5 [14]): 0.9 µM; IC90 (MRC5 [15]): 1.2 µM; IC90 (MRC5 [16]): 0.7 µM; IC90 (MRC5 [17]): 0.7 µM; IC90 (MRC5 [18]): 1.4 µM |
| CCCCCCCCCCCCCCCOC(=O)CC(CO)CCn1cnc2c(O)nc(N)nc21 (configuration not stated) | 128 | 33 | – |
| CCCCCOC(=O)CC(CO)CCn1cnc2c(O)nc(N)nc21 (configuration not stated) | 15 | 6 | – |
| CCCCCOC(=O)CC(CCn1cnc2c(O)nc(N)nc21)CC(=O)OCCCCC | 3.6 | 4.2 | – |
